In ChEMBL document CHEMBL1128279, “Potent inhibitors of human inosine monophosphate dehydrogenase type II. Fluorine-substituted analogues of thiazole-4-carboxamide adenine dinucleotide” (J Med Chem, 1995) one finds Kii and Kis data, which are given here for six molecules.

In test [1] the target is Inosine-5'-monophosphate dehydrogenase 2 (Homo sapiens) (UniProt P12268). As to the kind of experiment: Inhibitory binding constant was determined against human Inosine-5'-monophosphate dehydrogenase 2 (IMPDH type II) from intercept of Michaelis-Menten plot. The procedure, abridged: (§1)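 Human IMPDH type II, stored at -70 °C in 20 mM Tris-HCl pH 8, 20 mM KCl, 1 mM EDTA, 1 mM DTT, thawed and filtered before use. Assay at 37 °C, started by adding enzyme, with saturating IMP. NADH formation read at 340 nm for 2–10 min. NAD at 20, 40, 80 and 160 µM, with two or three inhibitor levels. Kii (intercept) and Kis (slope) obtained by direct least-squares fit to the noncompetitive equation.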
Sequence of Inosine-5'-monophosphate dehydrogenase 2 (Homo sapiens) (P12268 2-514 limits assumed): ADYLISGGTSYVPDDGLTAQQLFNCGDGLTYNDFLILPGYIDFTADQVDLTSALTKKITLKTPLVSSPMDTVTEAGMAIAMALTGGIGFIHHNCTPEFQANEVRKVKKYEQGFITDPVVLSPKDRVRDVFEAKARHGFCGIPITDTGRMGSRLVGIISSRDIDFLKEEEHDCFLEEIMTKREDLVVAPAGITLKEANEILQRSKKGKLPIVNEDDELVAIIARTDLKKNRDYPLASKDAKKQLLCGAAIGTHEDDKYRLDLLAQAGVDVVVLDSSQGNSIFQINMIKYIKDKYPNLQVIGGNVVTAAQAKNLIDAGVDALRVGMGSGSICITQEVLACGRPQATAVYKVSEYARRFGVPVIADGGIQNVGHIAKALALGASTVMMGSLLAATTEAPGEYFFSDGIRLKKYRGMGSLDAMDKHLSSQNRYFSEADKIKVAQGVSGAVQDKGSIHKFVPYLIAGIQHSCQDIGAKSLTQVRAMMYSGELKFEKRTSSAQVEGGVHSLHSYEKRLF

Test [2] has the same target. As to the kind of experiment: Inhibitory binding constant was determined against human Inosine-5'-monophosphate dehydrogenase 2 (IMPDH type II) from slope of Michaelis-Menten plot. The procedure, abridged: as §1

As for `NC(=O)c1csc([C@@H]2O[C@H](COP(=O)(O)CP(=O)(O)OC[C@@H]3O[C@H](n4cnc5c(N)ncnc54)[C@@H](O)[C@H]3O)[C@@H](O)[C@H]2O)n1`, the Kii in test [1] was 0.11 µM.
With `NC(=O)c1csc([C@@H]2O[C@H](COP(=O)(O)OP(=O)(O)OC[C@@H]3O[C@H](n4cnc5c(N)ncnc54)[C@@H](F)[C@H]3O)[C@@H](O)[C@H]2O)n1`, the Kis in test [2] stood at 6 µM. This molecule had a Kii in test [1] of 0.5 µM.
On the same counts, the results for `NC(=O)c1csc([C@@H]2O[C@H](COP(=O)(O)OP(=O)(O)OC[C@@H]3O[C@H](n4cnc5c(N)ncnc54)[C@@H](O)[C@H]3F)[C@@H](O)[C@H]2O)n1` are 1.5 µM and 0.7 µM.
`NC(=O)c1csc([C@@H]2O[C@H](COP(=O)(O)OP(=O)(O)OC[C@@H]3O[C@H](n4cnc5c(N)ncnc54)[C@H](F)[C@H]3O)[C@@H](O)[C@H]2O)n1`: in test [2], the Kis came out at 13 µM. In test [1], this molecule came in with a Kii of 2.9 µM.
As for `NC(=O)c1csc([C@H]2O[C@@H](COP(=O)(O)OP(=O)(O)OC[C@H]3O[C@@H](n4cnc5c(N)ncnc54)[C@H](O)[C@@H]3O)[C@H](O)[C@@H]2O)n1`, in test [2], the Kis was 0.3 µM. Also, in test [1], the Kii was 0.19 µM.
Regarding `NC(=O)c1csc([C@@H]2O[C@H](COP(=O)(O)C(F)(F)P(=O)(O)OC[C@@H]3O[C@H](n4cnc5c(N)ncnc54)[C@@H](O)[C@H]3O)[C@@H](O)[C@H]2O)n1`, the Kis in test [2] was 0.3 µM. Moreover, the Kii in test [1] turned out to be 0.17 µM.
